Source: ChEMBL document CHEMBL4396895, “Identification and Optimization of Novel Cathepsin C Inhibitors Derived from EGFR Inhibitors” (J Med Chem, 2019)
Active and inactive are the calls of the source. No cut-off for these calls is given here.

Experiments:
[1] = test system: Mus musculus; assay: Protection against C57BL/6 mouse model of caerulein-induced acute pancreatitis assessed as reduction in CatC activity at 20 mg/kg, po pretreated twice daily for 6 days followed by caerulein-challenge at 1 hr interval for 8 hrs and measured 1 hr post-last caerulein-challenge
[2] = test system: Mus musculus; assay: Protection against C57BL/6 mouse model of caerulein-induced acute pancreatitis at 20 mg/kg, po pretreated twice daily for 6 days followed by caerulein-challenge at 1 hr interval for 8 hrs and measured 1 hr post-last caerulein-challenge by H and E staining-based histological analysis
[3] = target: T1, Epidermal growth factor receptor (Homo sapiens, UniProt P00533); assay: Inhibition of EGFR (unknown origin) up to 10 uM using biotin-labelled peptide as substrate preincubated for 2 hrs followed by substrate addition and measured after 30 mins by HTRF FRET assay
Summary of the method: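 EGFR WT was used at 0.1 nM final in 50 mM HEPES pH 7.0, 0.02% NaN3, 0.01% BSA, 0.1 mM orthovanadate, 10 mM MgCl2, 2.5 mM DTT, 6.25 nM SEB. It was preincubated with compound for 2 h. Biotin-peptide (1.4 μM) and ATP (20 μM) were then added for 30 min at RT. Read-out was HTRF/TR-FRET (Ex 320, Em 615/665 nm) with a sigmoidal curve fit.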

[4] = target: T2, Dipeptidyl peptidase 1 (Homo sapiens, UniProt P53634); assay: Inhibition of CatL-activated recombinant human C-terminal His10-tagged cathepsin C (25 to 463 residues) expressed in mouse myeloma cells using Gly-Phe-AFC as substrate preincubated for 3 hrs followed by substrate addition and measured after 60 mins; type: cell-free
Summary of the method: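 Activated rhCatC was diluted to 4.4 nM in 25 mM MES, 50 mM NaCl, 5 mM DTT, 0.01% Triton X-100, pH 6.0. It was preincubated with compound (added in 10% DMSO) for 3 h at RT. Gly-Phe-AFC was then added to 100 μM final and read as fluorescence after 60 min. IC50 came from a sigmoidal nonlinear fit; values are means of at least two experiments.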

[5] = target: T1, Epidermal growth factor receptor; assay: Inhibition of EGFR (unknown origin) using biotin-labelled peptide as substrate preincubated for 2 hrs followed by substrate addition and measured after 30 mins by HTRF FRET assay
[6] = target: T2, Dipeptidyl peptidase 1; assay: Inhibition of cathepsin C in human U937 cells using H-Gly-Phe-AFC as substrate preincubated for 4 hrs followed by substrate addition and measured after 60 mins; type: cell-based
Summary of the method: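 THP1 or U937 cells, grown in RPMI 1640 with 10% FBS, were seeded at 1.0 × 10^6/mL. They were preincubated with threefold serial dilutions of compound for 4 h at 37 °C. H-Gly-Phe-AFC was then added from a 100 μM solution and fluorescence was read after 60 min at 37 °C. Values are means of at least two experiments.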

[7] = Intrinsic clearance in human liver microsomes assessed per mg protein measured after 60 mins in presence of NADPH by LC-MS/MS analysis; type: ADME, Microsome; details: read-out: CLH
[8] = Intrinsic clearance in rat liver microsomes assessed per mg protein measured after 60 mins in presence of NADPH by LC-MS/MS analysis; type: ADME, Microsome; details: read-out: CLH
[9] = Intrinsic clearance in mouse liver microsomes assessed per mg protein measured after 60 mins in presence of NADPH by LC-MS/MS analysis; type: ADME, Microsome; details: read-out: CLH

Row | inhibition [3] | IC50 [4] [nM] | IC50 [5] [µM] | IC50 [6] [nM] | microsomal CLint [7] [µL/min/mg] | microsomal CLint [8] [µL/min/mg] | microsomal CLint [9] [µL/min/mg] | Compound | Activity [1] | Activity [2]
1 | – | – | – | – | – | – | – | N#Cc1ccc(-c2ccc(C[C@@H](C#N)NC(=O)C3(N)CCOCC3)cc2)cc1 | Active | Active
2 | inactive | 810 | > 10 | 537 to 538 | 5.4 | 39.7 | 26.3 | C=CC(=O)Nc1cccc(Oc2nc(Nc3ccc(N4CCN(C)CC4)cc3OC)ccc2Cl)c1 | – | –
